These results are taken from ChEMBL document CHEMBL1121790, “Proposed dopaminergic pharmacophore of lergotrile, pergolide, and related ergot alkaloid derivatives” (1981).

The subject of experiment [1] is Felis catus. Kind of experiment: Compound was tested for percentage decrease in mean arterial blood pressure at 10 mg/kg in anaesthetized cat (resting mean arterial pressure (mmHg)). Format: functional, Artery. The gist of the method:
(§1)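 Pentobarbital sodium (30 mg/kg, intrathorax) anaesthetised cats; arterial pressure from right femoral artery via pressure transducer. Compound given iv, doses spaced 0.48 log units. Change in mean arterial pressure (increase, i.e. transient primary pressor phase, and decrease) and in resting heart rate expressed as % of resting control; resting pressure (mmHg) and heart rate (beats/min) also recorded.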

The subject of experiment [2] is Felis catus. Nature of the experiment: Compound was tested for percentage increase in mean arterial blood pressure at 30 mg/kg in anaesthetized cat. Format: functional, Artery. The gist of the method: as §1
The test system of experiment [3] is Felis catus. Nature of the experiment: Compound was tested for percentage decrease in mean arterial blood pressure at 3 mg/kg in anaesthetized cat. It is filed as functional, Artery. The gist of the method: as §1
In experiment [4] the test system is Felis catus. Nature of the experiment: Compound was tested for neuronal inhibition of postganglionic cardio accelerator nerve stimulation in anaesthetized cat at 2 Hz frequency at 30 mg/kg. Conditions: Heart. It is filed as functional. The gist of the method:
(§2)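 Cats anaesthetised with pentobarbital sodium (30 mg/kg, intrathorax); arterial pressure recorded from right femoral artery. Postganglionic cardioaccelerator nerve stimulated at 2 Hz, 5 ms pulses, supramaximal voltage, 20-30 s trains. After stable controls, compound given iv in doses spaced 0.48 log units; inhibition of stimulation-induced tachycardia measured. Haloperidol 100 μg iv at end, inhibition redetermined. ID50 by probit analysis.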

Experiment [5] deals with Felis catus. Kind of experiment: Compound was tested for percentage increase in mean arterial blood pressure at 3 mg/kg in anaesthetized cat. It is filed as functional, Artery. The gist of the method: as §1
Experiment [6] concerns Felis catus. Nature of the experiment: Potency relative to apomorphine at 3 mg/kg in anaesthetized cat. Format: functional.
Experiment [7] relates to Felis catus. Kind of experiment: Compound was tested for inhibitory effect reversed by haloperidol (100 ug/kg) at 3 mg/kg in anaesthetized cat; yes. It is filed as functional, organism-based. Further details: dose 3 mg/kg. The gist of the method: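 Pentobarbital sodium (30 mg/kg) anaesthetised cats; arterial pressure recorded from the right femoral artery. Postganglionic cardioaccelerator nerve stimulated at 2 Hz with 5 ms pulses at supramaximal voltage, in 20-30 s trains. After stable controls, compound was given iv in doses spaced at 0.48 log intervals. Haloperidol (100 μg/kg iv) was then given and inhibition of nerve-evoked tachycardia redetermined.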

The test system of experiment [8] is Felis catus. Nature of the experiment: Compound was tested for percentage decrease in heart rate at 3 mg/kg in anaesthetized cat. It is filed as functional. The gist of the method:
as §1

In experiment [9] the test system is Felis catus. Nature of the experiment: Sympathetic neuronal inhibiting activity in anaesthetized cat 3 at mg/kg. Format: functional. Particulars: Sympathetic neuron, read-out: ID50 (the source's name). The gist of the method:
as §2

Experiment [10] has as its system Felis catus. Kind of experiment: Compound was tested for neuronal inhibition of postganglionic cardio accelerator nerve stimulation in anaesthetized cat at 2 Hz frequency at 10 mg/kg. It is filed as functional. Particulars: Heart. The gist of the method: as §2
The subject of experiment [11] is Felis catus. Kind of experiment: Compound was tested for neuronal inhibition of postganglionic cardio accelerator nerve stimulation in anaesthetized cat at 2 Hz frequency at 3 mg/kg. Conditions: Heart. It is filed as functional. The gist of the method: as §2
The subject of experiment [12] is Felis catus. Nature of the experiment: Compound was tested for percentage increase in mean arterial blood pressure at 10 mg/kg in anaesthetized cat. Format: functional, Artery. The gist of the method:
as §1

Experiment [13] deals with Felis catus. Nature of the experiment: Compound was tested for percentage decrease in heart rate at 10 mg/kg in anaesthetized cat. It is filed as functional. The gist of the method:
as §1

For experiment [14], the system named is Felis catus. Kind of experiment: Compound was tested for percentage decrease in mean arterial blood pressure at 30 mg/kg in anaesthetized cat. It is filed as functional, Artery. The gist of the method:
as §1

Experiment [15] deals with Felis catus. Nature of the experiment: Compound was tested for percentage decrease in heart rate at 30 mg/kg in anaesthetized cat. It is filed as functional. The gist of the method:
as §1

Experiment [16] relates to Felis catus. Kind of experiment: Sympathetic neuronal inhibiting activity in anaesthetized cat 30 at mg/kg; 0.12-0.33. It is filed as functional. Conditions: Sympathetic neuron, read-out: ID50 (the source's name). The gist of the method:
as §2

Experiment [17] concerns Felis catus. Nature of the experiment: Compound was tested for percentage decrease in mean arterial blood pressure at 300 mg/kg in anaesthetized cat. It is filed as functional, Artery. The gist of the method: as §1
The test system of experiment [18] is Felis catus. Kind of experiment: Potency relative to apomorphine at […] in anaesthetized cat; 0.07-0.33. It is filed as functional.
Experiment [19] has as its system Felis catus. Nature of the experiment: Compound was tested for percentage decrease in heart rate at […] in anaesthetized cat (resting heart rate (beats/min)). Format: functional. The gist of the method:
as §1

Experiment [20] relates to Felis catus. Nature of the experiment: Compound was tested for percentage increase in mean arterial blood pressure at 100 mg/kg in anaesthetized cat. Format: functional, Artery. The gist of the method: as §1
The subject of experiment [21] is Felis catus. Nature of the experiment: Compound was tested for neuronal inhibition of postganglionic cardio accelerator nerve stimulation in anaesthetized cat at 2 Hz frequency at 100 mg/kg. Format: functional. Particulars: Heart. The gist of the method: as §2
Experiment [22] concerns Felis catus. Nature of the experiment: Compound was tested for percentage increase in mean arterial blood pressure at 300 mg/kg in anaesthetized cat. It is filed as functional, Artery. The gist of the method: as §1
The subject of experiment [23] is Felis catus. Nature of the experiment: Compound was tested for neuronal inhibition of postganglionic cardio accelerator nerve stimulation in anaesthetized cat at 2 Hz frequency at 300 mg/kg. Particulars: Heart. Format: functional. The gist of the method:
as §2

Experiment [24] deals with Felis catus. Nature of the experiment: Compound was tested for percentage decrease in mean arterial blood pressure at 100 mg/kg in anaesthetized cat (resting mean arterial pressure (mmHg)). It is filed as functional, Artery. The gist of the method:
as §1

Experiment [25] concerns Felis catus. Kind of experiment: Compound was tested for inhibitory effect reversed by haloperidol (100 ug/kg) at […] in anaesthetized cat; Yes. Format: functional, organism-based. The gist of the method: as §2
Experiment [26] deals with Felis catus. Nature of the experiment: Compound was tested for percentage decrease in heart rate at 300 mg/kg in anaesthetized cat. Format: functional. The gist of the method:
as §1

The subject of experiment [27] is Felis catus. Kind of experiment: Sympathetic neuronal inhibiting activity in anaesthetized cat at 30 mg/kg. It is filed as functional. Particulars: Sympathetic neuron, read-out: ID50 (the source's name). The gist of the method:
as §2

Experiment [28] concerns Felis catus. Nature of the experiment: Compound was tested for percentage decrease in mean arterial blood pressure at 100 mg/kg in anaesthetized cat. Format: functional, Artery. The gist of the method:
as §1

Experiment [29] relates to Felis catus. Kind of experiment: Potency relative to apomorphine at 30 mg/kg in anaesthetized cat. Format: functional.
The test system of experiment [30] is Felis catus. Nature of the experiment: Compound was tested for percentage decrease in heart rate at 100 mg/kg in anaesthetized cat. It is filed as functional. The gist of the method: as §1

Active and inactive are the calls of the source. The calls are words filed in the database; no cut-off is given here.

The inhibition in vivo is the share of the control response that was lost under treatment. In the case of `CCCN1C[C@H](CSC)C[C@@H]2c3cccc4[nH]cc(c34)C[C@H]21` [PERGOLIDE], the Decrease in experiment [1] was 8%; in experiment [3], 5%; in [8], 23%; in experiment [13], 59%; in experiment [14], 6%; in experiment [15], 80%. Besides, the Increase was found to be 52% in experiment [2], 5% in experiment [5] and 15% in experiment [12]. Also, the inhibition in vivo at 30 mg/kg in [4] was found to be 80%. The Ratio in [6] is 1.13. Besides, in experiment [7], the Inhibitory effect result is “Active”. Moreover, the ED50 in [9] came out at 0.02 µmol/kg. In addition, at 10 mg/kg the inhibition in vivo in experiment [10] was 59%. At 3 mg/kg the inhibition in vivo in experiment [11] was 23%.
As for `CNCCc1cccc2[nH]ccc12`, the figures for the Increase in experiment [2], in [20] and in experiment [22] were 6%, 16% and 41%, respectively. In experiment [4], this molecule registered an inhibition in vivo at 30 mg/kg of 29%. For the same molecule, in experiment [16], the ED50 was determined as 0.22 µmol/kg. The Decrease was 10% in experiment [17]; 12% in experiment [19]; 18% in experiment [24]; 10% in experiment [26]; 11% in [14]; 7% in experiment [15]. The Ratio in experiment [18] amounted to 0.14. In experiment [21], testing at 100 mg/kg gave an inhibition in vivo of 60%. In experiment [23], the inhibition in vivo at 300 mg/kg amounted to 77%. In addition, the Inhibitory effect result in experiment [25] is “Yes”.
Regarding `CN1C[C@H](CC#N)C[C@@H]2c3cccc4[nH]c(Cl)c(c34)C[C@H]21` [LERGOTRILE], the ED50 in [27] is 0.27 µmol/kg. Besides, at 30 mg/kg the inhibition in vivo in experiment [4] was 21%. The Decrease is 38% in experiment [17]; 34% in experiment [28]; 10% in [30]; 12% in experiment [26]; 22% in experiment [14]; 11% in experiment [15]. In [21], this molecule displayed an inhibition in vivo at 100 mg/kg of 57%. In experiment [23], this molecule yielded an inhibition in vivo at 300 mg/kg of 69%. Besides, the Ratio in [29] is on record as 0.08. The Inhibitory effect entry in experiment [25] is “Yes”.
